Results published in ChEMBL document CHEMBL1821637, “Selective cytotoxicity of oxysterols through structural modulation on rings A and B. Synthesis, in vitro evaluation, and SAR” (J Med Chem, 2011).

Experiments:
[1] = Cytotoxicity against human ARPE19 cells assessed as cell viability after 48 hrs by alamar blue assay; format: cell-based, ARPE-19; conditions: Homo sapiens, ARPE-19, 48 h
In short: (§1)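 Alamar Blue viability assay on the human cell line named (origins given: HT-29 colorectal adenocarcinoma, HepG2 hepatocellular carcinoma, LAMA-84 myeloid leukemia, A549 lung adenocarcinoma, PC3 prostate metastasis, MCF-7 breast adenocarcinoma, ARPE-19 retinal pigment epithelium, BJ skin fibroblast). Exposure was 48 h. Sterol stocks were made in DMSO. IC50 is the concentration inhibiting 50% of cellular growth, given as the mean of at least three separate experiments.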

[2] = Cytotoxicity against human ARPE19 cells assessed as inhibition of cell growth after 96 hrs by alamar blue assay; format: cell-based; conditions: ARPE-19, 96 h
In short: (§2)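 HT-29 and ARPE-19 cells exposed for 96 h. ARPE-19 seeded at 5 10^3 cells/well for this period. Sterol stocks in DMSO. Viability by Alamar Blue. IC50 is the concentration inhibiting 50% of cellular growth, mean of at least three separate experiments.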

[3] = system: HT-29; assay: Cytotoxicity against human HT-29 cells assessed as inhibition of cell growth after 96 hrs by alamar blue assay; format: functional, cell-based; conditions: HT-29, 96 h; in short: as §2
[4] = system: HT-29; assay: Selectivity index, ratio of IC50 for human ARPE19 cells to IC50 for human HT-29 cells; format: functional
[5] = system: HT-29; assay: Cytotoxicity against human HT-29 cells assessed as cell viability after 48 hrs by alamar blue assay; format: functional, cell-based; conditions: HT-29, 48 h; in short: as §1

| SMILES | IC50 [1] [µM] | IC50 [2] [µM] | IC50 [3] [µM] | Ratio IC50 [4] | IC50 [5] [µM] |
| --- | --- | --- | --- | --- | --- |
| CC(=O)O[C@H]1[C@@H](O)CC[C@]2(C)[C@H]3CC[C@]4(C)[C@@H]([C@H](C)CCCC(C)C)CC[C@H]4[C@@H]3CC[C@@]12O | 37.4 | 22.3 | 18.7 | 2.46 | 15.2 |
| CC(=O)O[C@H]1CC[C@]2(C)[C@H]3CC[C@]4(C)[C@@H]([C@H](C)CCCC(C)C)CC[C@H]4[C@@H]3[C@@H](O)[C@@H](O)[C@@]2(O)C1 | 30.5 | 23.8 | 14.7 | 1.62 | 18.8 |
| CC(=O)O[C@H]1CC[C@]2(C)[C@H]3CC[C@]4(C)[C@@H]([C@H](C)CCCC(C)C)CC[C@H]4[C@@H]3C[C@@H](OC(C)=O)[C@@]2(O)C1 | 64.1 | 35.4 | 25.3 | 1.49 | 43.1 |
| CC(=O)O[C@H]1CC[C@]2(C)[C@H]3CC[C@]4(C)[C@@H]([C@H](C)CCCC(C)C)CC[C@H]4[C@@H]3[C@@H](OC(C)=O)[C@@H](O)[C@@]2(O)C1 | 29 | 19.5 | 16.6 | 1.44 | 20.1 |
| CC(=O)O[C@H]1CC[C@]2(C)[C@H]3CC[C@]4(C)[C@@H]([C@H](C)CCCC(C)C)CC[C@H]4[C@@H]3CC[C@@]2(O)[C@H]1O | 32.5 | 21.8 | 17.7 | 1.75 | 18.6 |
| CC(=O)O[C@H]1CC[C@@]2(C)C(=C[C@H](O)[C@H]3[C@@H]4CC[C@H]([C@H](C)CCCC(C)C)[C@@]4(C)CC[C@@H]32)C1 | 46.5 | 23.6 | 12.4 | 1.58 |  |
